“And” between values parts separate entries of the source, which are not always exact repeats. Equal values may be shown once. Square brackets hold non-standard residues; d marks the D form. Peptide text beside a SMILES is read from it. * marks the point of attachment. Dolaproine = CO[C@@H]([C@@H]1CCCN1)[C@@H](C)C(=O)O; Dil = CC[C@H](C)[C@H](NC)[C@@H](CC(=O)O)OC; X1 = C[C@@H](N*)[C@@H](O)c1ccccc1; NMeV = CN[C@H](C(=O)O)C(C)C
Assays:
QTcF interval [1] = details: cited from earlier work; for Cmax geometric mean: EV-102, after third dose, cycle 1 day 15, 1.25 mg/kg
[2] = EV-201 clinical PK of ADC, TAb and free MMAE after enfortumab vedotin 1.25 mg/kg; format: in vivo, human; details: for AUCd0–14: cycle 1, dose 3, day 15, geometric mean (%CV)
[3] = test system: Nectin-4–expressing malignant solid tumors; assay: AGS-22M6E-11-1 phase I study; format: in vivo, human; details: for median t½: observed concentrations
Outline: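 First-in-human study in which patients received an intravenous infusion every 3 weeks at 0.6 or 1.2 mg/kg. ADC is measured as antibody carrying any amount of conjugated MMAE. Median half-life is derived from observed ADC concentrations at each dose level. Safety, tolerability and clinical response are assessed per dose cohort.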

[4] = test system: locally advanced or metastatic urothelial carcinoma; assay: EV-301 phase III: exposure–response for overall survival; format: in vivo, human; details: enfortumab vedotin range across ADC Cavg quartiles
[5] = test system: mUC and other Nectin-4–expressing malignant solid tumors; assay: EV-101 phase I dose-escalation; format: in vivo, human
[6] = Adverse events in pooled enfortumab vedotin 1.25 mg/kg safety group; format: in vivo, human; details: for patients with grade 3 or higher TRAEs / patients with serious TRAEs: 1.25 mg/kg safety analysis group; for patients with TRAE grade 3 or higher / patients with serious TRAE: 1.25 mg/kg
Outline: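 Pooled integrated safety dataset (N = 680) from the clinical development program. Patients received monotherapy at 1.25 mg/kg (maximum 125 mg) as a 30-min IV infusion on days 1, 8 and 15 of each 28-day cycle until progression or unacceptable toxicity. Treatment-emergent and treatment-related AEs, including serious events, were tabulated by subgroups of concomitant inhibitor use.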

[7] = Population PK analysis of five clinical studies; format: in vivo, human; details: enfortumab vedotin 0.5–1.25 mg/kg
[8] = Population PK: model-predicted exposures by race/ethnicity; format: in vivo, human; details: for difference in exposure, lower in Asian patients: cycle 1 AUC0–28d and Cmax, Asian vs non-Asian; for geometric least square mean ratios of Cmax, AUC0–28d and Ctrough lower in Japanese than non-Japanese patients: population PK model-simulated
[9] = test system: locally advanced or metastatic urothelial carcinoma; assay: EV-201; format: in vivo, human; details: upper three ADC Cavg exposure quartiles
OCT1 = details: in vitro, clinically relevant concentrations; cited from earlier work
QTcF interval [10] = assay: EV-102 concentration–QTcF analysis; format: in vivo, human; details: patients, third dose of enfortumab vedotin 1.25 mg/kg
MRP2 = details: in vitro, cited from earlier work
P-glycoprotein (P-gp) = details: in vitro, cited from earlier work
OATP1B3 = details: in vitro, cited from earlier work
[11] = test system: cytochrome P450 (CYP) 3A4; details: background statement, no reference given; cited from earlier work
OATP1B1 = details: in vitro, cited from earlier work
[12] = MMAE given as brentuximab vedotin; cited from earlier work
OAT3 = details: in vitro, cited from earlier work
[13] = target: human ether-a-go-go–related (hERG) channel (Homo sapiens, UniProt Q12809); assay: hERG channel inhibition, whole-cell voltage clamp; format: cell-based
Outline: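 In vitro hERG current by conventional whole-cell voltage clamp, with MMAE (free payload) tested at concentrations up to 100 μM. Half-maximal inhibitory concentration is estimated from the concentration–inhibition data. The comparator is the mean estimated maximum unbound plasma MMAE concentration in patients after a third 1.25 mg/kg dose, using an unbound fraction of 0.32.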

BSEP = details: in vitro, clinically relevant concentrations; cited from earlier work
plasma proteins [14] = assay: MMAE protein binding in human plasma; format: in vitro ADME; details: used for unbound Cmax
BCRP = details: in vitro; cited from earlier work
[15] = Population PK: effect of mild hepatic impairment on model-predicted exposures; format: in vivo, human; details: mild hepatic impairment compared with normal hepatic function
plasma proteins [16] = details: 3H-MMAE, human plasma; cited from earlier work
OCT2 = details: in vitro, cited from earlier work
OAT1 = details: in vitro, cited from earlier work
CYP3A = details: when administered as part of an ADC; cited from earlier work
[17] = clinically relevant concentrations

Sequence of human ether-a-go-go–related (hERG) channel (Q12809 whole entry): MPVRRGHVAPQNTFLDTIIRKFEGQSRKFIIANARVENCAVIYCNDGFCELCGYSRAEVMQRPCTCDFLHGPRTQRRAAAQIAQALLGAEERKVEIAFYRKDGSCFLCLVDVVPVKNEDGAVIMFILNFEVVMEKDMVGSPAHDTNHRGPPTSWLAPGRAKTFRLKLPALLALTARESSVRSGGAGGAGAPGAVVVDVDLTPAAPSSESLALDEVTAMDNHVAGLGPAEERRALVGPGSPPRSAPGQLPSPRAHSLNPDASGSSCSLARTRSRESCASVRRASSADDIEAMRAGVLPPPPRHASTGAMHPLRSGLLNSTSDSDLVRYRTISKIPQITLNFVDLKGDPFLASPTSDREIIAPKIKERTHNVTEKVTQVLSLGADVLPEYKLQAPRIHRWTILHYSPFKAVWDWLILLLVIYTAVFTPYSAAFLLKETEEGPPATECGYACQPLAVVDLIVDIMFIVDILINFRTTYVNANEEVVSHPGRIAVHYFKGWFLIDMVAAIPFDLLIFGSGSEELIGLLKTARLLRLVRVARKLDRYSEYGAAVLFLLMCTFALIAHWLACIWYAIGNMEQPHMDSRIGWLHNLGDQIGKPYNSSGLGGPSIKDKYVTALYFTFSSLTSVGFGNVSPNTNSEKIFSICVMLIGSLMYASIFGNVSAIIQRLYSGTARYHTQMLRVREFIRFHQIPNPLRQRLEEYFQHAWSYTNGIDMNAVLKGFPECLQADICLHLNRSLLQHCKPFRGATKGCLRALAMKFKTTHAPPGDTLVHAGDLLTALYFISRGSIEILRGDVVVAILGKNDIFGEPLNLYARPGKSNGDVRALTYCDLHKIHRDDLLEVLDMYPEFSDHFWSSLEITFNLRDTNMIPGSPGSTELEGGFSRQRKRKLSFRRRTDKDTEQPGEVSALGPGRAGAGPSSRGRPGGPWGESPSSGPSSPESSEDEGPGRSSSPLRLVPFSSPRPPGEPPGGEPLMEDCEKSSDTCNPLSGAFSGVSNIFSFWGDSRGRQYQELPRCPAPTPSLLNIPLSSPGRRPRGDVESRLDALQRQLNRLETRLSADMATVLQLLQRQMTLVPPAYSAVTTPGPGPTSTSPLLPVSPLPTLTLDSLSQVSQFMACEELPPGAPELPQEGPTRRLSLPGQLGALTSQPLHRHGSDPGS

## Enfortumab vedotin: fully human anti–Nectin-4 IgG1 kappa monoclonal antibody conjugated to MMAE via a protease-cleavable maleimidocaproyl valine–citrulline linker
QTcF interval [1]; EV-102, 1.0 or 1.25 mg/kg
  QT prolongation: No clinically meaningful QT prolongation was observed
  slope estimate, dQTcF vs concentration: 0.539 ms/(μg/mL)
QTcF interval [1]
  Cmax geometric mean: 20100 ng/mL
[2]; listed as ADC
  AUCd0–14: 34.7 µg·days/mL
[3]; 0.6 mg/kg and 1.2 mg/kg every 3 weeks
  clinical response: clinical response was not observed
[3]; 1.2 mg/kg intravenous dose
  median t½: 57.4 h
[3]; 0.6-mg/kg dose
  median t½: 39.6 h
[4]
  median OS: 11.0–15.2 months
[5]; EV-101, 0.5–1.25 mg/kg
  maximum tolerated dose: not identified
[5]; EV-101, 1.25-mg/kg dose level
  confirmed objective response rate [ORR]: 42.9%
[6]; mild CYP3A inhibitors
  patients with grade 3 or higher TRAEs: 51.1%
  patients with serious TRAEs: 20.7%
[6]; moderate CYP3A inhibitors
  patients with grade 3 or higher TRAEs: 61.8%
  patients with serious TRAEs: 28.7%
[6]; not receiving CYP3A inhibitors
  patients with grade 3 or higher TRAEs: 41.5%
  patients with serious TRAEs: 14.4%
[6]; not receiving P-gp inhibitors
  patients with TRAE grade 3 or higher: 33.3%
  patients with serious TRAE: 10.0%
[6]; receiving P-gp inhibitors
  patients with TRAE grade 3 or higher: 56.8%
  patients with serious TRAE: 24.3%
[7]
  mean clearance: 0.11 L/h
[8]
  difference in exposure, lower in Asian patients: < 11%
  geometric least square mean ratios of Cmax, AUC0–28d and Ctrough lower in Japanese than non-Japanese patients: 2.7–11.6%
[9]
  ORR (complete and partial responses): 55–64%

## TAb: analyte: fully conjugated, partially conjugated, and unconjugated antibody after enfortumab vedotin administration
[2]; after repeat enfortumab vedotin dosing
  geometric mean ratio (GMR) of accumulation: 1.1
[2]
  AUCd0–14: 98.1 µg·days/mL
[2]; end of cycle 1
  average Ctrough, TAb relative to ADC: approximately 5.5 fold

## CC[C@H](C)[C@@H]([C@@H](CC(=O)N1CCC[C@H]1[C@H](OC)[C@@H](C)C(=O)N[C@H](C)[C@@H](O)c1ccccc1)OC)N(C)C(=O)[C@@H](NC(=O)[C@@H](NC)C(C)C)C(C)C [MMAE, monomethyl auristatin E] (H-[NMeV]V[Dil][Dolaproine]-X1)
QTcF interval [1]
  Cmax geometric mean: 3.94 ng/mL
QTcF interval [1]; at geometric mean Cmax, 1.25 mg/kg
  Predicted dQTcF interval (population mean change in QTcF), mean (SE in table): -3.14 ms
OCT1
  inhibitor of OCT1: not an inhibitor
QTcF interval [10]
  mean estimate of maximum unbound MMAE concentration: 0.002 μM and 1.26 ng/mL
MRP2; [17]
  inhibitor of MRP2: not an inhibitor
MRP2
  substrate of MRP2: not a substrate
[2]; across cycles 1 and 2, enfortumab vedotin 1.25 mg/kg
  Mean Cmax: 2.4 to 3.9 ng/mL
[2]; after dosing of enfortumab vedotin 1.25 mg/kg
  time to peak concentration: 2 to 3 days
[2]; enfortumab vedotin 1.25 mg/kg
  Cmax lower than that of ADC: more than 1000 fold
P-glycoprotein (P-gp); [17]
  inhibitor of P-gp: not an inhibitor
P-glycoprotein (P-gp)
  substrate of P-gp: substrate
OATP1B3; [17]
  inhibitor of OATP1B3: not an inhibitor
OATP1B3
  substrate of OATP1B3: not a substrate
[11]
  metabolizing enzyme: primarily metabolized by cytochrome P450 (CYP) 3A4
OATP1B1; [17]
  inhibitor of OATP1B1: not an inhibitor
OATP1B1
  substrate of OATP1B1: not a substrate
[7]
  mean clearance: 2.11 L/h
[12]
  share of excreted MMAE that was excreted in feces: approximately 72%
  total MMAE administered excreted in feces and urine: approximately 24%
[8]
  difference in exposure, lower in Asian patients: < 11%
  geometric least square mean ratios of Cmax, AUC0–28d and Ctrough lower in Japanese than non-Japanese patients: 2.7–11.6%
OAT3; [17]
  inhibitor of OAT3: not an inhibitor
OAT3
  substrate of OAT3: not a substrate
[13]; 100 μM vs 0.002 μM
  IC50 estimate relative to mean maximum unbound MMAE concentration: approximately 50,000 fold
[13]; read-out: half maximal inhibitory concentration, concentrations up to 100 μM
  IC50: > 100 µM
BSEP
  inhibitor of BSEP: not an inhibitor
Plasma proteins [14]
  unbound fraction: 0.32
BCRP
  substrate of BCRP: not a substrate
[15]
  increase in AUC0–28d: 37%
  increase in Cmax: 31%
Plasma proteins [16]
  bound to plasma proteins: 67.9–82.2%
OCT2; [17]
  inhibitor of OCT2: not an inhibitor
OCT2
  substrate of OCT2: not a substrate
OAT1; [17]
  inhibitor of OAT1: not an inhibitor
OAT1
  substrate of OAT1: not a substrate
CYP3A
  inhibitor or inducer of CYP3A: neither an inhibitor nor an inducer
